ChEMBL document CHEMBL1124441, “Synthesis of congeners and prodrugs. 3. Water-soluble prodrugs of taxol with potent antitumor activity” (1989)

Legend:
[1] = test system: B16; test: Antitumor activity in B16 Melanoma system animals is indicated by survivors on day 4 at a dose of 2.5 mg/kg intraperitoneally; format: functional, Mus musculus; set-up: reference not given here; conditions: route intraperitoneal
Outline: (§1)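 B16 melanoma, 10^6 cells inoculated ip on day 0. Ip treatment started day 1, schedule Q01Dx09 (one dose daily for 9 days). The score is live animals on day 4 over total animals; early deaths are taken as drug toxicity.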

[2] = test system: B16; test: (§2) Difference in body weight in grams between test and control animals at a dose of 10 mg/kg intraperitoneally; format: functional, Mus musculus; conditions: route intraperitoneal
Outline: (§3)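 B16 melanoma system: 10⁶ tumor cells inoculated ip on day 0. Drug given ip once daily for 9 days (Q01Dx09) starting day 1, dose as mg/kg body weight per injection. Read-out is the body-weight difference in grams, treated minus control animals. Early deaths, taken as toxicity, are scored on day 4.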

[3] = test system: B16; test: (§4) Difference in body weight in grams between test and control animals at a dose of 5 mg/kg intraperitoneally; format: functional, Mus musculus; conditions: route intraperitoneal; outline: as §3
[4] = test system: B16; test: Percent of median lifetime of test animals divided by the median lifetime of control animals at a dose of 5 mg/kg intraperitoneally; format: functional, Mus musculus; conditions: route intraperitoneal
Outline: (§5)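 B16 melanoma inoculated ip (10⁶ cells) on day 0. Daily ip treatment for 9 days (Q01Dx09) begins day 1, dosed per injection in mg/kg. %T/C is the median lifespan of treated animals divided by that of tumored untreated controls, ×100. Cures are animals alive on the last test day. Toxic deaths are assessed on day 4.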

[5] = test system: B16; test: Antitumor activity in B16 Melanoma system animals is indicated by survivors on day 4 at a dose of 20 mg/kg intraperitoneally; format: functional, Mus musculus; set-up: reference not given here; conditions: route intraperitoneal; outline: as §1
[6] = test system: B16; test: Antitumor activity in B16 Melanoma system animals is indicated by survivors on day 4 at a dose of 10 mg/kg intraperitoneally; format: functional, Mus musculus; set-up: reference not given here; conditions: route intraperitoneal; outline: as §1
[7] = test system: B16; test: (§6) Difference in body weight in grams between test and control animals at a dose of 20 mg/kg intraperitoneally; format: functional, Mus musculus; conditions: route intraperitoneal; outline: as §3
[8] = test system: B16; test: Percent of median lifetime of test animals divided by the median lifetime of control animals at a dose of 1.25 mg/kg intraperitoneally; format: functional, Mus musculus; conditions: route intraperitoneal; outline: as §5
[9] = test system: B16; test: Percent of median lifetime of test animals divided by the median lifetime of control animals at a dose of 2.5 mg/kg intraperitoneally; format: functional, Mus musculus; conditions: route intraperitoneal; outline: as §5
[10] = test system: MX1; test: as §4; format: functional, Mus musculus; conditions: route intraperitoneal
[11] = test system: MX1; test: as §2; format: functional, Mus musculus; conditions: route intraperitoneal
[12] = test system: B16; test: Difference in body weight in grams between test and control animals at a dose of 1.2 mg/kg intraperitoneally; format: functional, Mus musculus; conditions: route intraperitoneal
Outline: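 B16 melanoma, 10^6 cells ip on day 0, then ip dosing from day 1, once daily for 9 days (Q01Dx09). The value is the body-weight difference in grams, treated minus tumored control animals.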

[13] = test system: B16; test: Antitumor activity in B16 Melanoma system animals is indicated by survivors on day 4 at a dose of 5 mg/kg intraperitoneally; format: functional, Mus musculus; conditions: route intraperitoneal; outline: as §1
[14] = test system: B16; test: Antitumor activity in B16 Melanoma system animals is indicated by survivors on day 4 at a dose of 1.2 mg/kg intraperitoneally; format: functional, Mus musculus; conditions: route intraperitoneal; outline: as §1
[15] = test system: MX1; test: as §6; format: functional, Mus musculus; conditions: route intraperitoneal
[16] = test system: B16; test: Percent of median lifetime of test animals divided by the median lifetime of control animals at a dose of 10 mg/kg intraperitoneally; format: functional, Mus musculus; conditions: route intraperitoneal; outline: as §5
[17] = test system: MX1; test: (§7) Difference in body weight in grams between test and control animals at a dose of 40 mg/kg intraperitoneally; format: functional, Mus musculus; conditions: route intraperitoneal
[18] = test system: B16; test: (§8) Difference in body weight in grams between test and control animals at a dose of 2.5 mg/kg intraperitoneally; format: functional, Mus musculus; conditions: route intraperitoneal; outline: as §3
[19] = test system: B16; test: Percent of median lifetime of test animals divided by the median lifetime of control animals at a dose of 20 mg/kg intraperitoneally; format: functional, Mus musculus; conditions: route intraperitoneal; outline: as §5
[20] = test system: MX1; test: as §8; format: functional, Mus musculus; conditions: route intraperitoneal
[21] = test system: B16; test: Antitumor activity in B16 Melanoma system animals is indicated by survivors on day 4 at a dose of 44 mg/kg intraperitoneally; format: functional, Mus musculus; conditions: route intraperitoneal; outline: as §1
[22] = test system: B16; test: Percent of median lifetime of test animals divided by the median lifetime of control animals at a dose of 22 mg/kg intraperitoneally; format: functional, Mus musculus; conditions: route intraperitoneal; outline: as §5
[23] = test system: B16; test: Difference in body weight in grams between test and control animals at a dose of 22 mg/kg intraperitoneally; format: functional, Mus musculus; conditions: route intraperitoneal; outline: as §3
[24] = test system: B16; test: Percent of median lifetime of test animals divided by the median lifetime of control animals at a dose of 2.75 mg/kg intraperitoneally; format: functional, Mus musculus; conditions: route intraperitoneal; outline: as §5
[25] = test system: B16; test: Antitumor activity in B16 Melanoma system animals is indicated by survivors on day 4 at a dose of 22 mg/kg intraperitoneally; format: functional, Mus musculus; conditions: route intraperitoneal; outline: as §1
[26] = test system: B16; test: Percent of median lifetime of test animals divided by the median lifetime of control animals at a dose of 11 mg/kg intraperitoneally; format: functional, Mus musculus; conditions: route intraperitoneal; outline: as §5
[27] = test system: B16; test: Percent of median lifetime of test animals divided by the median lifetime of control animals at a dose of 5.5 mg/kg intraperitoneally; format: functional, Mus musculus; conditions: route intraperitoneal; outline: as §5
[28] = test system: B16; test: Percent of median lifetime of test animals divided by the median lifetime of control animals at a dose of 44 mg/kg intraperitoneally; format: functional, Mus musculus; conditions: route intraperitoneal; outline: as §5
[29] = test system: B16; test: Antitumor activity in B16 Melanoma system animals is indicated by survivors on day 4 at a dose of 5.5 mg/kg intraperitoneally; format: functional, Mus musculus; conditions: route intraperitoneal; outline: as §1
[30] = test system: B16; test: Difference in body weight in grams between test and control animals at a dose of 44 mg/kg intraperitoneally; format: functional, Mus musculus; conditions: route intraperitoneal; outline: as §3
[31] = test system: B16; test: Antitumor activity in B16 Melanoma system animals is indicated by survivors on day 4 at a dose of 11 mg/kg intraperitoneally; format: functional, Mus musculus; conditions: route intraperitoneal; outline: as §1
[32] = test system: B16; test: Antitumor activity in B16 Melanoma system animals is indicated by survivors on day 4 at a dose of 2.75 mg/kg intraperitoneally; format: functional, Mus musculus; conditions: route intraperitoneal; outline: as §1
[33] = test system: B16; test: Antitumor activity in B16 Melanoma system animals is indicated by survivors on day 4 at a dose of 40 mg/kg intraperitoneally; format: functional, Mus musculus; conditions: route intraperitoneal; outline: as §1
[34] = test system: B16; test: Percent of median lifetime of test animals divided by the median lifetime of control animals at a dose of 40 mg/kg intraperitoneally; Toxic; format: functional, organism-based; set-up: dose 40 mg/kg; conditions: Mus musculus
Outline: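 B16 melanoma, 10^6 cells ip on day 0, ip treatment from day 1, Q01Dx09 (single dose daily for 9 days). %T/C is median lifetime of treated over untreated tumored controls, times 100. Early deaths are assessed on day 4 for toxicity. Cures are animals alive on the last test day.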

[35] = test system: B16; test: as §7; format: functional, Mus musculus; conditions: route intraperitoneal; outline: as §3

CC(=O)OC1C(=O)[C@@]2(C)[C@H]([C@H](OC(=O)c3ccccc3)[C@]3(O)CC(OC(=O)C(OC(=O)CCCC(=O)NCCCN(C)C)C(NC(=O)c4ccccc4)c4ccccc4)C(C)=C1C3(C)C)[C@]1(OC(C)=O)CO[C@@H]1C[C@@H]2O.Cl (some centres undefined)
Activity [1]: 10
Weight difference [2]: -0.1 g
Weight difference [3]: 0.1 g
T/C [4]: 188%
Activity [5]: 10
Activity [6]: 10
Weight difference [7]: 0 g
T/C [8]: 123%
T/C [9]: 129%
Weight difference [10]: 0.1 T-C
Weight difference [11]: -2.2 T-C
Weight difference [12]: -0.1 g
Survivors on day 4 [13]: 10
Activity [14]: 10
Weight difference [15]: 0.3 T-C
T/C [16]: 352%
Weight difference [17]: -5.9 T-C
Weight difference [18]: -0.1 g
T/C [19]: 352%
Weight difference [20]: -0.6 T-C

CC(=O)OC1C(=O)[C@]2(C)[C@@H](OC(=O)CCC(=O)[O-])C[C@H]3OC[C@@]3(OC(C)=O)[C@H]2[C@H](OC(=O)c2ccccc2)[C@]2(O)CC(OC(=O)C(OC(=O)CCC(=O)[O-])C(NC(=O)c3ccccc3)c3ccccc3)C(C)=C1C2(C)C.[Na+].[Na+] (some centres undefined)
Activity [21]: 10
T/C [22]: 109%
Weight difference [23]: 0 g
T/C [24]: 120%
Activity [25]: 10
T/C [26]: 149%
T/C [27]: 114%
T/C [28]: 166%
Activity [29]: 10
Weight difference [30]: 0 g
Activity [31]: 10
Activity [32]: 10

CC(=O)OC1C(=O)[C@@]2(C)[C@H]([C@H](OC(=O)c3ccccc3)[C@]3(O)CC(OC(=O)C(O)C(NC(=O)c4ccccc4)c4ccccc4)C(C)=C1C3(C)C)[C@]1(OC(C)=O)CO[C@@H]1C[C@@H]2O (some centres undefined)
Weight difference [2]: 0 g
Weight difference [3]: -0.2 g
T/C [4]: 175%
Activity [5]: 10
Activity [6]: 10
Weight difference [7]: 0 g
Activity [33]: 10
Survivors on day 4 [13]: 10
T/C [34]: Toxic
T/C [16]: 139%
Weight difference [35]: -1.2 g
T/C [19]: 96%
